# Only some compounds are listed: those with a hit (about 1.8% of all), similar ones and a draw of the others.
# CHRM4 PAM: potentiates acetylcholine response at human M4 receptor | P08173 | CHO-K1 hM4/Gqi5, Fluo-8 calcium fluorescence, ACh EC20; 0% = ACh EC20, 100% = maximal ACh | activation, % at 3 µM | actives 0.4% (n = 360,000);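 active = activation above its plate's cutoff, the mean activation of sample wells plus 3 SD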
# Target sequence (P08173 whole entry, looked up): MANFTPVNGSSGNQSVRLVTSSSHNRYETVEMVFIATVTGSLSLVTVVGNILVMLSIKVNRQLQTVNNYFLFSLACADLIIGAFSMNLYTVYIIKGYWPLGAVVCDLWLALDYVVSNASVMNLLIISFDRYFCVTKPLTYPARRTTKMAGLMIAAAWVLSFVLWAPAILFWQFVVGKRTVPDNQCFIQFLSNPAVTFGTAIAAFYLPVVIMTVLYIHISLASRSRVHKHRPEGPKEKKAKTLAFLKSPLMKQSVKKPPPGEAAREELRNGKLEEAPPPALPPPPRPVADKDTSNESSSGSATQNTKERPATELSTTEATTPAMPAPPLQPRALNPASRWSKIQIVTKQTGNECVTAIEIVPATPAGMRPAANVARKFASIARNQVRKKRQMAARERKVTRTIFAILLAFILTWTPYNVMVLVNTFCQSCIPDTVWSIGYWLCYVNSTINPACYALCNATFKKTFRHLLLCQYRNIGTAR
# CHRM4 agonist: CHRM4 agonism in calcium assay | actives 0.14% (n = 360,000) | CHO-K1 hM4/Gqi5, Fluo-8 calcium fluorescence; vehicle 0%, full acetylcholine response 100% | activation, % at 3 µM | P08173;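 active = activation above the run mean over all test wells plus 3 SD, cut at about 32% in these data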;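 note: peak over basal fluorescence ratio per well then scaled between controls; 0% = DMSO wells and 100% = acetylcholine at EC100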
# M4 antag: CHRM4 antagonism in calcium assay. P08173. CHO-hM4 cells, ACh EC80, Fluo-8 calcium fluorescence. inhibition, % at 3 µM. actives 0.73% (n = 360,000);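 active = inhibition above its plate's cutoff, the mean inhibition of sample wells plus 3 SD, cut at about 27% in these data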;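 note: 0% = acetylcholine EC80 with DMSO and 100% = DMSO without agonist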
# CHRM5 PAM: positive allosteric modulators of human muscarinic M5 receptor; AID 624038; activation, % at 3 µM; actives 0.3% (n = 360,000); P08912; CHO-K1 hM5, Fluo-8 calcium, ACh EC20 PAM; 0% = ACh EC20, 100% = ACh EC100;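 active = activation above the run cutoff, the mean activation of all test compounds plus 3 SD, cut at about 18% in these data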
#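 Assay system: CHO-K1 hM5 cells. Also added: acetylcholine at EC20 concentration, added after compound. Dosing: 3 µM, single dose. Times: compound preincubation 140 s before EC20 acetylcholine addition. Signal: Fluo-8 calcium fluorescence. Measure: % activation relative to EC20 and EC100 ACh responses. Repeats: singlicate, one well per test compound.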
# M5 antag: CHRM5 antagonism in calcium assay; CHO-hM5 cells, Fluo-8 calcium fluorescence, ACh EC80; P08912; inhibition, % at 3 µM; actives 0.59% (n = 360,000);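 active = inhibition above a per-plate cutoff, the mean of that plate's test compounds plus 3 SD, cut at about 27% in these data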;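 note: 0% = acetylcholine EC80 with DMSO and 100% = DMSO without agonist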
# M5 ag: agonists of human muscarinic M5 receptor (CHRM5); actives 0.19% (n = 360,000); activation, % at 3 µM; P08912; CHO-K1 hM5 cells, Fluo-8 calcium fluorescence; 0% DMSO wells, 100% maximal acetylcholine response; AID 624037;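 active = activation above the run's mean over test compounds plus 3 SD, cut at about 23% in these data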;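 note: signal is peak over basal fluorescence ratio across the kinetic read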
# * marks the source's active call; other numbers are inactive results.
SMILES,CHRM4 PAM,CHRM4 agonist,M4 antag,CHRM5 PAM,M5 antag,M5 ag
CCCCn1nnnc1C1(C)CCC(=O)N1CC(F)(F)F (stereo not given),6,0,-10,-7,-1,-1
C=CCN1C(=O)C2(OCCCO2)c2cc(CCCC)ccc21,-2,-2,-3,5,5,-5
Cc1ccc(-n2c(-c3ccc(Cl)cc3)n[nH]c2=S)c(C)c1,23*,6,21,-2,30*,4
CC1=[N+](C)N(c2ccccc2)C(=O)C1N=C/C=C/c1ccccc1 (stereo not given),-15,2,58*,-31,25,-19
CC(=O)Nc1ccc(Sc2ncccc2C(=O)Nc2ccc(F)cc2)cn1,-26,94*,26,-14,15,50*
COc1ccc(/C=C2\SC(=S)NC2=O)cc1OS(=O)(=O)c1ccc(NC(C)=O)cc1,1,3,-7,-8,11,2
O=C(C1CCN(c2nnc(-n3cccc3)s2)CC1)N1CCN(Cc2ccc3c(c2)OCO3)CC1,-1,6,-2,-4,3,3
CC[N+]1(C)CCC(=C2c3ccccc3CC(=O)c3sccc32)CC1 (stereo not given),-29,1,99*,-17,99*,-7
CC(=O)c1cccc(NC(=O)C(C)OC(=O)c2cccc(-n3cnnn3)c2)c1 (stereo not given),5,4,-7,5,-4,4
CS(=O)(=O)NCCNc1ccc(Cl)cc1[N+](=O)[O-],-12,13,5,-13,9,3
O=C(c1ccc(Cl)c([N+](=O)[O-])c1)N(c1ccccn1)c1ccccn1,7,0,-1,20*,9,0
O=C(CCCn1ncn2c(cc3occc32)c1=O)NCc1cccc(Cl)c1,20*,3,-13,2,3,-3
Cc1ccc[n+](CC(=O)Nc2cc(C(F)(F)F)ccc2Cl)c1,0,0,1,1,-3,-7
O=C(Nc1nccs1)c1ncc(Cl)c(Cl)c1Cl,-9,1,14,-7,30*,-3
CC12C=CC(=O)C=C1CCC1C2C(O)CC2(C)C1CCC2(O)C(=O)CO (stereo not given),-17,1,88*,-18,15,-1
O=C(Nc1nc2ccc(F)cc2s1)C1CCN(S(=O)(=O)c2cc([N+](=O)[O-])ccc2Cl)CC1,-6,10,27*,-18,44*,-2
COc1ccccc1C(CNc1ncnc2sc(C)c(C)c12)N(C)C (stereo not given),-15,2,6,-15,57*,-7
Cc1cc(N2C(=O)C(O)=C(C(=O)c3cccs3)C2c2ccc(F)cc2)no1 (stereo not given),28,-2,-25,19*,-10,5
CCOc1ccc(OCc2cccc(C(=O)Nc3ccc(CN4CCCCC4)cc3)c2)cc1,-14,10,11,-12,12,-7
O=C1CSC(c2ccccn2)N1c1ccccc1 (stereo not given),10,1,0,3,1,-1
O=S(=O)([O-])CCC[N+]1(CC#Cc2ccccc2)CCCCC1,0,0,-9,5,1,4
Cc1cc(C)nc(NN2C(=O)/C(=C/c3ccccc3)SC2=S)n1,10,0,4,-7,6,-2
CC(C)(C)OC(=O)CNC(=O)c1[nH]cnc1C(=O)NCCCCCNC(=O)OC(C)(C)C,-15,35*,22,-39,32*,4
CCC1CCCCN1C(=O)c1cc(COc2ccc3ncccc3c2)on1 (stereo not given),-12,22,5,-29,41*,7
O=C(OCC(=O)N1CCc2ccccc21)c1ccc([N+](=O)[O-])o1,4,1,2,5,-3,0
SMILES,CHRM4 PAM,CHRM4 agonist,M4 antag,CHRM5 PAM,M5 antag,M5 ag
CCOc1ccc(NC(=O)CSc2nc3ccsc3c(=O)n2Cc2ccc(C(=O)O)cc2)cc1,-1,1,-8,-3,8,0
COc1ccc(-c2csc(NC(=O)CN3C(=O)C4CC=CCC4C3=O)n2)cc1OC (stereo not given),-6,9,8,-13,29*,-1
N#C/C(=C\c1ccc(Sc2ccc(Cl)cc2)o1)c1nc2ccccc2[nH]1,-8,12,12,-16,29*,3
Cc1ccc(-c2nnc(CSc3nnc(C)s3)o2)cc1,5,0,-13,19*,8,-2
CC(C)Nc1nc(-c2ccccc2CO)c2sccc2n1,2,2,-24,-3,-3,-2
COc1cc(SC)ccc1C(=O)NCCc1c[nH]c2ccccc12,-8,7,4,-4,6,-2
Cc1nc2nc(C)c(NS(=O)(=O)c3ccc(C4CCCCC4)cc3)c(=O)n2[nH]1,2,1,-3,4,12,-2
CC(C)c1ccc(S(=O)(=O)Nc2ccc(SC(F)F)cc2)cc1,-14,6,28*,-14,1,-5
COc1cc(-c2nc3ccccn3c2NCc2ccccc2)ccc1SC1CCCCC1,-6,6,27*,-18,15,-3
O=C(Nc1ccc(C(O)c2ccccc2)cc1)[C@@H]1O[C@H](CO)[C@@H](O)[C@H]1O (stereo not given in full),0,0,-3,-4,3,0
CCN(CC)CCNC(=O)c1ccc(NC(=O)c2ccc(S(=O)(=O)N3CCCC3)cc2)cc1,-3,1,6,3,7,-7
COc1ccc(C(=O)N(C)C2CCCc3ccccc32)cc1OC1CCN(C(C)C)CC1 (stereo not given),-10,0,15,-5,17,-8
CC(C)(O)CN(C(=O)c1ccc([N+](=O)[O-])cc1)C1CCCC1,-2,1,-5,1,-1,-7
Cc1c(C(=O)NCc2ccc3c(c2)OCO3)oc2ccc(Br)cc12,3,-1,2,-6,12,-3
O=C(O)c1cccc(N2C(=O)c3cc([N+](=O)[O-])cc4cc([N+](=O)[O-])cc(c34)C2=O)c1,-3,0,-16,0,9,-3
CCc1cc(=O)oc2cc(OCC(=O)N(CC)CC)c(Cl)cc12,5,1,-5,-4,-5,0
CN(Cc1ccco1)C(=O)CC[C@H]1O[C@@H](n2ccc(=O)[nH]c2=O)[C@H](O)[C@@H]1O,0,0,8,-1,4,2
CCOc1ccc(C2NC(=O)NC(C)=C2[N+](=O)[O-])cc1OC (stereo not given),22,0,-3,7,2,3
CCC[N+]1(CC#CC(O)(c2ccccc2)C2CCCCC2)CCCCC1 (stereo not given),-56,0,97*,-37,99*,-20
COc1ccc(N2C(=O)Cc3c2nc(N)c(C#N)c3N)cc1,10,2,28*,6,-2,5
